CendR NRP1 mod: modulators of CendR peptide binding to NRP-1, primary screen, biochemical, fluorescence polarization, uHTS; Neuropilin-1 (Homo sapiens), O14786; FAM-RPARPAR peptide binding to NRP-1; inhibition, % at 25 µM; hit rate 0.85% among 360,000;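 active = inhibition or corrected inhibition above about 18%, plus a signal ratio from 0.5 to 1.5, limit read from the data, passing the limit was not always enough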
Target sequence (O14786 whole entry, looked up): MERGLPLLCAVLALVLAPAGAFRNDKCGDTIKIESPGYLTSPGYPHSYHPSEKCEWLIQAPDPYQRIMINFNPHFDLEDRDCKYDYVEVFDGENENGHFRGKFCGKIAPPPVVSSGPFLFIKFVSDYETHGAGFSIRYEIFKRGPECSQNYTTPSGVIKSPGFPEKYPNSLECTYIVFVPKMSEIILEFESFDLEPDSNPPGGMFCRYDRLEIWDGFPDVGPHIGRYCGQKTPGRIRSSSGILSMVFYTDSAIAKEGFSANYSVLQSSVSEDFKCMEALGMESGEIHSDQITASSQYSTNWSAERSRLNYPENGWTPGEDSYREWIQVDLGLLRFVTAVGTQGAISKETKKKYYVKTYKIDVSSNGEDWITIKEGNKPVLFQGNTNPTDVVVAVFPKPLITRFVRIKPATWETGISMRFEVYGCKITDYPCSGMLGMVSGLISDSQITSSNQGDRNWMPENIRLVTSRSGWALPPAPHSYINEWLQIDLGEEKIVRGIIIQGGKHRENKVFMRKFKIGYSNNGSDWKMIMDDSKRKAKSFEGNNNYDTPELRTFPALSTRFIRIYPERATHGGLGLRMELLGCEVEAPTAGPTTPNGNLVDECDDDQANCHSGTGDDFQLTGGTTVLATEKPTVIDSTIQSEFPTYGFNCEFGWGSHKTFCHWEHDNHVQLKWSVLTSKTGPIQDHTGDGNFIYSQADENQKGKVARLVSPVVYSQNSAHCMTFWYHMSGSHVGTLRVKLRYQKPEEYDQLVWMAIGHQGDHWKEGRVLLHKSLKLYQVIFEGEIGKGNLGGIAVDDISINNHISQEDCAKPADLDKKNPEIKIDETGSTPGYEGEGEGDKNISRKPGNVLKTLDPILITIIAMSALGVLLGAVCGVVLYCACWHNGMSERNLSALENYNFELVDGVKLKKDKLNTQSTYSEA
SKN-1 block: suppressors of acrylamide-induced Pgst-4::GFP reporter in worms, primary screen, SKN-1 inhibitor project, whole organism, uHTS, GFP/RFP fluorescence ratio, strain VP596 | C. elegans VP596 Pgst-4::GFP/RFP ratio, 24 h | inhibition, % at 21.8 µM | hit rate 0.49% among 360,000;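 active = interference check ratio from 0.5 to 1.5 plus GFP to RFP signal ratio inhibition reaching or exceeding a fixed threshold, cut at about 30% in these data, passing the limit was not always enough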
hiPSC survival: enhancers of single-cell hiPSC survival, primary screen, ATPlite luminescence; 100% = ROCK inhibitor wells, 0% = DMSO; survival enhancement, % at 20 µM; hit rate 0.044% among 360,000; in the data active = survival enhancement above about 18%;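 note: cells exposed to compounds for 16 hours before the ATP read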
MT1-MMP act inh: blockers of MT1-MMP proenzyme processing, primary screen, HT1080 RFP-PRO-GFP cells, GFP/RFP fluorescence; GFP/RFP ratio change, % at 20 µM; AID 651647, 2012; Matrix metalloproteinase-14 (Homo sapiens), P50281; GFP/RFP ratio fluorescence, overnight; percent of plate control window, DMSO zero; hit rate 0.061% among 360,000;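 active = GFP/RFP ratio change of at least 30% with cell ATP level not reduced by more than half and red fluorescence within 50% of control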
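Material – HT1080 RFP-PRO-GFP cells · Control set – DMSO wells and RFP-L50D-GFP cells · Incubation – overnight cell settling, then overnight compound exposure, 37 °C, 5% CO2 · Compound dosing – single-point 20 µM compound, 1% DMSO · Read-out – GFP/RFP fluorescence ratio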
A number is an active result; . = inactive; / = not tested or not shown; ! = not active in a repeat. An excerpt weighted towards active compounds, which were near 1.4% of everything screened.

SMILES	CendR NRP1 mod	SKN-1 block	hiPSC survival	MT1-MMP act inh
COc1ccc(-n2c(C)nc3cc(C(=O)NCc4ccco4)ccc32)cc1	.	41	.	.
O=C(CSC1CCCCC1)Nc1ccccc1Br	.	.	.	.
CC(C)(C)N(NC(=O)Nc1ccccc1)C(=O)c1ccccc1Cl	25	.	.	.
CCOc1ccc(C(=O)Nc2nnc(SCC(=O)NCC3CCCO3)s2)cc1OCC (stereo not drawn)	20.7	.	.	.
C=C1c2ccccc2S(=O)(=O)N(Cc2ccccc2)C1COCc1ccccc1 (stereo not drawn)	27.5	.	.	.
COC(=O)[C@H](CC(C)C)NS(=O)(=O)N(Cc1ccccc1)[C@@H](CC(C)C)C(=O)OC	28	.	.	.
O=C(Nc1nc(-c2nc3ccccc3s2)cs1)c1ccco1	.	.	.	.
CC(C)Oc1cc(NC(=O)CS(=O)CC(=O)N(C)C)c(Cl)cc1Cl (stereo not drawn)	25	.	.	.
CCOCCn1c(COc2ccccc2)nc2ccccc21	.	40	.	.
COc1ccc(Nc2nccc(-c3cccc(N)c3)n2)cc1	20	.	.	.
COc1ccc(C(=O)NC(C)c2nnc(SCC(=O)NC3=NCCS3)n2C)cc1 (stereo not drawn)	.	.	.	.
COC(=O)c1cccc(NC(=S)NCCC2=CCCCC2)c1	36	.	.	.
CC(C)CCn1c(Oc2ccc(Cl)cc2)nc2c1c(=O)n(C)c(=O)n2C	26.2	.	.	.
CC1(C)Cc2nc(N)c(=O)sc2C1	.	.	.	.
CC1CCCN(C(=O)c2ccncc2)C1 (stereo not drawn)	.	35	.	.
CN1C(=O)N(c2ccccc2)C(Nc2nncs2)C1(C)C (stereo not drawn)	.	38	.	.
CCOC(=O)C(NC(=O)c1ccc(OC)cc1)(OCC1(CC)COC1)C(F)(F)F (stereo not drawn)	.	.	.	.
OCC1(CCCc2ccccc2)CCN(C2CCC2)CC1	.	.	.	.
CC(CCC(=O)O)(c1ccc(O)cc1)c1ccc(O)cc1	.	.	.	.
CC(C)Oc1ccc(S(=O)(=O)N2CCCCC2)cc1NC(=O)CN1CCCC1c1cccs1 (stereo not drawn)	.	.	.	.
COc1cc(F)ccc1-c1cc(C(=O)NCc2cccc(Cl)c2)[nH]n1	.	.	.	.
COc1ccc(/C(C#N)=C/c2cccnc2)cc1	19.1	.	.	.
Cc1ccc(N2CCN(S(=O)(=O)N3CCCCC3)CC2)cc1C	31	.	.	.
COCCCn1cnc2c(c1=O)c1nc3ccccc3nc1n2CCc1ccccc1	.	36	.	.
CSc1ccc(/C=N/NC(=O)c2cc(O)cc(O)c2)cc1	.	.	.	.
SMILES	CendR NRP1 mod	SKN-1 block	hiPSC survival	MT1-MMP act inh
O=C(Nc1ccccc1Cl)C1CCCN(S(=O)(=O)c2cccc3cccnc23)C1 (stereo not drawn)	.	.	.	.
Clc1ccc(-c2cc(CSc3ccccc3)on2)cc1	.	44.7	.	.
Cc1c(C(=O)OCC(=O)NCCc2ccc(S(N)(=O)=O)cc2)oc2ccccc12	.	.	.	.
CN(C)/N=C/C=C1\CC/C(=C\c2ccc(Br)cc2)C1=O	.	41	.	.
Cc1cc(C)cc(NC(=O)Cn2c(-c3ccccc3Cl)nc3ccccc32)c1	.	.	.	.
Clc1ccc(-c2nc(-c3ccncc3)no2)c(Cl)c1	.	36	.	.
CC(=O)Nc1ccc2c(c1Br)Cc1ccccc1-2	.	44	.	.
O=C1CCCc2oc3c(c21)CCCC3	.	.	.	.
CC(C)C[C@H](NC(=O)c1nc[nH]c1C(=O)N[C@@H](CC(C)C)C(=O)OCc1ccccc1)C(=O)OCc1ccccc1	.	.	.	.
C/C(=N\NC(=O)c1cc(O)ccc1O)c1cccc(NC(=O)c2ccc(Cl)cc2)c1	.	.	.	.
Cn1c(=O)c2c(nc(CN3CCOCC3)n2CCN2CCOCC2)n(C)c1=O	27	.	.	.
CC(OC(=O)c1ccc(S(C)(=O)=O)c([N+](=O)[O-])c1)C(=O)NC1C2CC3CC(C2)CC1C3 (stereo not drawn)	.	.	24.5	.
NC(=O)CC1(CC(=O)O)CCCCC1	.	.	.	.
COc1cccc(N=Nc2ccc3ccccc3c2O)c1	.	.	.	.
Cn1cnc([N+](=O)[O-])c1NCc1ccccc1	.	.	.	.
CCCC(C(=O)Nc1ccc(S(=O)(=O)N2CCOCC2)cc1)c1ccccc1 (stereo not drawn)	.	37	.	.
Fc1ccccc1NC(=S)Nc1cccc2cnccc12	44.0	.	.	.
COCCNC(=O)c1ccc(-c2cn[nH]c2)c2ccoc12	.	.	31.4	.
O=C(Nc1cccc(Br)c1)c1ccc(CSc2ccccc2)cc1	39.9	.	.	.
C[C@@H](C(=O)Nc1cccnc1)n1c(=O)[nH]c2ccccc2c1=O	35.3	.	.	.
Cc1ccc(S(=O)(=O)N2CCCCC2)cc1NC(=O)c1ccc(=O)[nH]c1	.	.	.	.
O=C1NC[C@@H](CCCCN2C[C@H](Cc3ccccc3)N(CCc3ccc(O)cc3)C(=O)C2=O)N(Cc2ccccc2)C1=O	18	.	.	.
Cc1ccc2c(COC(=O)C3=COCCO3)cc(=O)oc2c1	.	.	23	.
Cc1ccccc1NC1=C/C(=N\S(=O)(=O)c2ccc(C(=O)O)cc2)c2ccccc2C1=O	24	.	.	.
Cc1ccc(-n2nnnc2-c2cnc(-c3cccnc3)nc2C(F)(F)F)cc1	20	.	.	.
SMILES	CendR NRP1 mod	SKN-1 block	hiPSC survival	MT1-MMP act inh
Clc1ccc(CSc2snnc2-c2ccccc2)cc1	.	.	.	.
Clc1ccc(OCCCc2nc(-c3ccncc3)no2)c(Cl)c1	.	43	.	.
CC1Cc2ccccc2N1C(=O)C1CCN(S(=O)(=O)Cc2ccccc2)CC1 (stereo not drawn)	.	32	.	.
COC(=O)c1cc2ccc(OC)c(OC)c2c(=O)s1	27	.	.	.
O=C(NNC1=C(C(=O)C(F)(F)F)CCC1)c1cccc(O)c1	.	.	.	.
CN(C)[C@@H](CO)c1nnc([C@H](Cc2ccc(O)cc2)NC(=O)C2CCNCC2)o1	.	.	.	.
COc1ccccc1CNC(=O)CN1C(=O)NC(C)(c2ccc(C(C)(C)C)cc2)C1=O (stereo not drawn)	.	.	.	.
CCOc1ccccc1OCC(=O)NN1Cc2ccccc2C1=N	19	.	.	.
Cc1ccc(S(=O)(=O)N2CCN(C(=O)c3ccccn3)CC2)cc1	.	.	.	.
COc1cc(OC)cc(C(=O)N[C@H](C(=O)NC2CCCc3ccccc32)C(C)C)c1 (stereo partly drawn)	27.1	.	.	.
c1ccc(SCc2cc(-c3ccccc3)no2)cc1	.	54.8	.	.
C[C@H](NC(=O)c1nc[nH]c1C(=O)NCCCCCNC(=O)OC(C)(C)C)c1ccccc1	28	.	.	.
Cc1cc(NC(=O)COc2ccccc2C(N)=O)no1	.	.	.	.

From PubChem
